Published values of several laboratories.
Each line is one published result; the experiments were not run side by side.
Rhomboid protease AarA: Rhomboid protease AarA (Providencia stuartii, UniProt P46116)
TDP1: Tyrosyl-DNA phosphodiesterase 1 (TDP1, Homo sapiens, UniProt Q9NUW8)
LDHA: L-lactate dehydrogenase A chain (LDHA, Homo sapiens, UniProt P00338)
PRMT3: Protein arginine N-methyltransferase 3 (PRMT3, Homo sapiens, UniProt O60678)
PDE7A: High affinity 3',5'-cyclic-AMP phosphodiesterase 7A (PDE7A, Homo sapiens, UniProt Q13946)
SLC22A6: Solute carrier family 22 member 6 (SLC22A6, Homo sapiens, UniProt Q4U2R8)
MAOA: Amine oxidase [flavin-containing] A (MAOA, Homo sapiens, UniProt P21397)
ABCG2: Broad substrate specificity ATP-binding cassette transporter ABCG2 (ABCG2, Homo sapiens, UniProt Q9UNQ0)
GSR: Glutathione reductase, mitochondrial (GSR, Homo sapiens, UniProt P00390)
HIPK4: Homeodomain-interacting protein kinase 4 (HIPK4, Homo sapiens, UniProt Q8NE63)
PTK2: Focal adhesion kinase 1 (PTK2, Homo sapiens, UniProt Q05397)
PTPN1: Tyrosine-protein phosphatase non-receptor type 1 (PTPN1, Homo sapiens, UniProt P18031)
MAP3K7: Mitogen-activated protein kinase kinase kinase 7 (MAP3K7, Homo sapiens, UniProt O43318)

Structure (SMILES) | target | assay | system | conditions | IC50
COc1oc(=O)c2cc(N)ccc2c1Cl | Rhomboid protease AarA | enzyme activity, inhibitor, fluorescence |  |  | 71 µM
CSc1ccc(/C=C2/C(C)=C(CC(=O)O)c3cc(F)ccc32)cc1 | Cone cGMP-specific 3',5'-cyclic phosphodiesterase subunit alpha' (PDE6C, Homo sapiens, UniProt P51160) | enzyme activity, inhibitor |  |  | > 100 µM
CCN(CC)CCCOc1cc2cc3c(cc2c2nc(OC)c4cc(OC)c(OC)cc4c12)OCO3 | TDP1 | enzyme activity, inhibitor, fluorescence |  |  | 5.4 µM
COc1cc(-c2cc(=O)c3c(O)c(OC)c(O[C@@H]4O[C@H](CO)[C@@H](O)[C@H](O)[C@H]4O)cc3o2)ccc1O | LDHA | enzyme activity, inhibitor |  | pH 7.4 | 153 µM
Fc1ccc(CN(CC(F)(F)F)C2CCN(CCCc3c[nH]c4ccc(Cn5cncn5)cc34)CC2)cc1 | Voltage-dependent T-type calcium channel subunit alpha-1I (CACNA1I, Homo sapiens, UniProt Q9P0X4) | ion current, patch clamp |  |  | 0.0007 µM
Nc1ncnc2c1ncn2[C@@H]1O[C@H](COP(=O)(O)OP(=O)(O)O)[C@@H](O)[C@H]1O | Nucleotide-binding oligomerization domain-containing protein 1 (NOD1, Homo sapiens, UniProt Q9Y239) | ligand displacement, FP |  |  | 0.19 µM
Nc1ncnc2c1ncn2[C@@H]1O[C@H](CSCCNC(=O)NCc2ccccc2)[C@@H](O)[C@H]1O | PRMT3 | enzyme activity, inhibitor, fluorescence |  |  | 0.52 µM
CN1C(=O)c2c(nn(Cc3ccc(-c4cccc(F)n4)cc3)c2Nc2ccccc2)N2C1=N[C@@H]1CCC[C@@H]12 | PDE7A | enzyme activity, inhibitor |  |  | > 0.1 µM
CC1(C)C(/C=C/C=C2/N(CCCc3ccccc3)c3ccc(Cl)cc3C2(C)C)=[N+](CCCc2ccccc2)c2ccc(Cl)cc21 | PRMT3 | enzyme activity, inhibitor, radiometric |  |  | 1.03 µM
Cc1cccc(Nc2ccccc2C(=O)O)c1C | SLC22A6 | transporter uptake, inhibitor |  |  | 1.08 µM
O=C(/C=C/c1ccc(O)cc1)c1ccc(O)cc1O | MAOA | enzyme activity, inhibitor |  |  | 22.7 µM
COc1cc(C(=O)O)ccc1O[C@@H]1O[C@H](CO)[C@@H](O)[C@H](O)[C@H]1O | LDHA | enzyme activity, inhibitor |  | pH 7.4 | > 500 µM
O=C(O)CSc1nnc(Br)n1-c1ccc(C2CC2)c2ccccc12 | ABCG2 | transporter uptake, inhibitor | Caco-2 | 2 h | > 3000 µM
C(/C=C/c1sc2c3ccccc3ccc2[n+]1CCCc1ccccc1)=C1/Sc2c(ccc3ccccc23)N1CCCc1ccccc1 | PRMT3 | enzyme activity, inhibitor, radiometric |  |  | 2.1 µM
COc1cc(C[C@H]2C(=O)OC[C@@H]2Cc2ccc(OC)c(OC)c2)ccc1O | PDE7A | enzyme activity, inhibitor |  |  | > 20 µM
O=c1oc(Cl)c(Cl)c2ccccc12 | Rhomboid protease AarA | enzyme activity, inhibitor, fluorescence |  |  | 10 µM
CN(C)CCCN1c2ccccc2Sc2ccc(Cl)cc21 | GSR | enzyme activity, inhibitor, absorbance |  |  | > 100 µM
CCNC(=O)NCCSC[C@H]1O[C@@H](n2cnc3c(N)ncnc32)[C@H](O)[C@@H]1O | PRMT3 | enzyme activity, inhibitor, fluorescence |  |  | > 100 µM
CNC(=O)c1cc2c(Oc3ccc(NC(=O)C4(C(=O)Nc5ccc(F)cc5)CC4)cc3)ccnc2cc1OC | HIPK4 | enzyme activity, inhibitor, radiometric |  |  | 0.003 µM

Structure (SMILES) | target | assay | system | conditions | IC50
C=CC(=O)Nc1cc(Nc2nccc(Nc3cc(Cl)c(F)cc3C(C)(C)O)n2)c(OC)cc1N1CC[C@@H](N(C)C)C1 | PTK2 | enzyme activity, inhibitor |  | with preincubation | 0.255 µM
O=C(CC(=O)c1cccc(N(Cc2ccccc2)Cc2ccccc2)c1)C(=O)N1CCN(C(=O)C(=O)CC(=O)c2cccc(N(Cc3ccccc3)Cc3ccccc3)c2)CC1 | PTPN1 | enzyme activity, inhibitor, absorbance |  | pH 7 | 2.8 µM
Nc1ncnc2c1ncn2[C@@H]1O[C@H](CSCCNC(=O)NCCCc2ccccc2)[C@@H](O)[C@H]1O | PRMT3 | enzyme activity, inhibitor, fluorescence |  |  | > 100 µM
CC[C@@H](C(=O)Nc1ccc(C(N)=O)c(F)c1)n1cc(OC)c(-c2cc(Cl)ccc2-n2cc(C(F)(F)F)nn2)cc1=O | Coagulation factor IX (F9, Homo sapiens, UniProt P00740) | enzyme activity, inhibitor |  |  | 2.2 µM
CN1CCN(c2ccc(Nc3ncc4cc(C#N)c(=O)n(C5CCCC5)c4n3)cc2)CC1 | Serine/threonine-protein kinase MARK2 (MARK2, Homo sapiens, UniProt Q7KZI7) | enzyme activity, inhibitor |  |  | 0.566 µM
N[C@@H](Cc1ccc(C(F)(F)P(=O)(O)O)cc1)C(=O)O | PTPN1 | enzyme activity, inhibitor, absorbance |  |  | 500 µM
C[C@H](NC(=O)[C@@H](c1cccnc1)N(C(=O)CCl)c1ccc(-n2cccc2)cc1)c1ccccc1 | Replicase polyprotein 1ab, main protease (rep, Severe acute respiratory syndrome coronavirus 2, UniProt P0DTD1) | enzyme activity, inhibitor, FRET |  |  | 0.05 µM
Nc1ncnc2c1ncn2[C@@H]1O[C@H](CSCCNC(=O)NCCc2ccccc2)[C@@H](O)[C@H]1O | PRMT3 | enzyme activity, inhibitor, fluorescence |  |  | > 100 µM
CCn1ncc2c1-c1cnc(N)c(c1)O[C@H](C)c1cc(F)ccc1-c1nn(C)nc1C2 | PTK2 | enzyme activity, inhibitor, radiometric |  |  | 0.011 µM
Nc1ncnc2c1ncn2[C@@H]1O[C@H](CSCCNC(=O)Nc2ccc(Cl)cc2)[C@@H](O)[C@H]1O | PRMT3 | enzyme activity, inhibitor, fluorescence |  |  | 22 µM
O=c1cc(-c2ccc(O)c(O)c2)oc2cc(O[C@@H]3O[C@H](CO)[C@@H](O)[C@H](O)[C@H]3O)cc(O)c12 | LDHA | enzyme activity, inhibitor |  | pH 7.4 | 139 µM
COc1cc2c(OC)nc3c4cc5c(cc4cc(OCCCN4CCCC4)c3c2cc1OC)OCO5 | TDP1 | enzyme activity, inhibitor |  |  | 5.5 to 13 µM
NC(=O)c1cnc2[nH]ccc2c1N[C@@H]1[C@@H]2CC3C[C@H]1C[C@@](O)(C3)C2 | SLC22A6 | transporter uptake, inhibitor, radiometric |  | 2 min | > 100 µM
COc1cc2c(OC)nc3c4cc5c(cc4cc(OCCCN4CCC(N6CCCCC6)CC4)c3c2cc1OC)OCO5 | TDP1 | enzyme activity, inhibitor, fluorescence |  |  | 6.4 µM
C#Cc1ccc(C(=O)C2=C(C)C(=O)c3ccccc3C2=O)cc1 | GSR | enzyme activity, inhibitor |  | pH 6.9 | 0.6 µM
COc1cc(/C=C2\SC(=O)NC2=O)cc(F)c1OCCNc1nc2c(cnn2C2CCCC2)c(=O)[nH]1 | PDE7A | enzyme activity, inhibitor |  |  | 0.279 µM
C[C@@H]1C[C@H]2O[C@@H]2/C=C\C=C\C(=O)Cc2cc(O)cc(O)c2C(=O)O1 | MAP3K7 | enzyme activity, inhibitor, ATP luminescence |  |  | > 10 µM
C[C@@H]1O[C@@H](O[C@@H]2[C@@H](O)[C@H](OCCc3ccc(O)c(O)c3)O[C@H](CO)[C@H]2OC(=O)/C=C/c2ccc(O)c(O)c2)[C@H](O)[C@H](O)[C@H]1O | LDHA | enzyme activity, inhibitor |  | pH 7.4 | > 500 µM
Nc1ncnc2c1ncn2[C@@H]1O[C@H](CSCCNC(=O)Nc2ccccc2)[C@@H](O)[C@H]1O | PRMT3 | enzyme activity, inhibitor, fluorescence |  |  | 1.9 µM

Structure (SMILES) | target | assay | system | conditions | IC50
CC1=C[C@@]2(C[C@H](C)[C@H]3CC=C(C)[C@@H](O[C@@H]4O[C@H](CO)[C@@H](O)[C@H](O)[C@H]4O)[C@@H]3O2)OC1=O | PTPN1 | enzyme activity, inhibitor |  |  | 91.3 µM
O=c1cc(-c2ccc(O)cc2)oc2c([C@@H]3O[C@H](CO)[C@@H](O)[C@H](O)[C@H]3O)c(O)c([C@@H]3O[C@H](CO)[C@@H](O)[C@H](O)[C@H]3O)c(O)c12 | MAOA | enzyme activity, inhibitor |  |  | 50.2 µM
COc1cc2c(OC)nc3c4cc5c(cc4cc(OCCCN(C)C)c3c2cc1OC)OCO5 | TDP1 | enzyme activity, inhibitor, fluorescence |  |  | 1.7 µM
CCS(=O)(=O)N1CC(CC#N)(n2cc(-c3ncnc4[nH]ccc34)cn2)C1 | ABCG2 | transporter uptake, inhibitor, radiometric | Sf9 | 0.75 min, cell membranes | 50.3 µM
Cc1c(C)c2c(c(C)c1O)CCC(C)(COc1ccc(CC3SC(=O)NC3=O)cc1)O2 (centres unmarked) | Peroxisome proliferator-activated receptor delta (PPARD, Homo sapiens, UniProt Q03181) | enzyme activity, inhibitor |  |  | 46 µM
COc1cccc(OC)c1OCCNCC1COc2ccccc2O1 (centres unmarked) | Alpha-1A adrenergic receptor (ADRA1A, Homo sapiens, UniProt P35348) | ligand displacement, radioligand |  |  | 0.00036 µM
CC1(C)C(/C=C/C=C2/N(CCCc3ccccc3)c3ccc4ccccc4c3C2(C)C)=[N+](CCCc2ccccc2)c2ccc3ccccc3c21 | PRMT3 | enzyme activity, inhibitor, radiometric |  |  | 0.72 µM
CCOc1ccc2c(-c3cc(C)nc(Nc4cc(OC)cc(C(F)(F)F)c4)n3)cnn2n1 | HIPK4 | enzyme activity, inhibitor |  |  | > 10 µM
NS(=O)(=O)c1cccc(Cc2c(-c3ccc(F)c(F)c3)[nH]n(-c3nc(C(=O)O)cs3)c2=O)c1 | LDHA | enzyme activity, inhibitor |  |  | > 50 µM
Cc1cnc(-c2ccc(-c3ccc(NC(=O)Nc4c(F)cc(F)cc4F)cc3F)c3c2C(=O)NC3)[nH]1 | High affinity nerve growth factor receptor (NTRK1, Homo sapiens, UniProt P04629) | enzyme activity, inhibitor |  |  | 0.0148 µM
O=c1cc(-c2ccc(O)cc2)oc2cc(O)c([C@@H]3O[C@H](CO)[C@@H](O)[C@H](O)[C@H]3O)c(O)c12 | MAOA | enzyme activity, inhibitor |  |  | 25.8 µM
CN1CCN(CCCN2c3ccccc3Sc3ccc(Cl)cc32)CC1 | GSR | enzyme activity, inhibitor, absorbance |  |  | > 100 µM
C#CCOc1ccc(/C=C/C(=O)N2CCC(Cc3ccccc3)CC2)cc1OC | MAOA | enzyme activity, inhibitor, fluorescence |  |  | 45.2 µM
C[C@@H]1C[C@H]2O[C@@H]2/C=C\C=C\C(=O)Cc2c(Cl)c(O)cc(O)c2C(=O)O1 | MAP3K7 | enzyme activity, inhibitor, ATP luminescence |  |  | > 10 µM
CC[C@@H](C)[C@@H](NC(=O)[C@@H](CCC(N)=O)NC(=O)[C@H](NC(C)=O)C(C)C)C(=O)N[C@@H](C(=O)N[C@H](Cc1ccc(O)cc1)C(=O)N[C@H](CCCCN)C(N)=O)C(C)C | Insulin (INS, Homo sapiens, UniProt P01308) | enzyme activity, inhibitor |  | pH 7.4 | ~75 µM
CC(C)(C)n1nc(-c2cnc3cc(OC4CC4)ccc3c2)c(C(N)=O)c1N | Receptor-interacting serine/threonine-protein kinase 2 (RIPK2, Homo sapiens, UniProt O43353) | cell-free assay |  |  | 1.71 µM
O=C(O)c1ccc(CN2C(=O)c3cccc(NC(=O)c4ccc(Cl)s4)c3C2=O)cc1 | LDHA | enzyme activity, inhibitor |  |  | 0.308 µM
OC[C@H]1O[C@@H](n2cnc3c(NCCCc4ccccc4)ncnc32)[C@H](O)[C@@H]1O | PRMT3 | enzyme activity, inhibitor, fluorescence |  |  | > 100 µM
